System: Drosophila S3 cells
Assay: qHTS of OA-induced lipid droplet storage in S3 cells
Type: cell-based
Conditions: Drosophila melanogaster
How it was run: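 Drosophila S3 cells in medium with 5% FCS receive library compounds at […] (46 μM to 3 nM, 1:5 steps). Droplets are induced with 400 μM oleic acid on fatty-acid-free BSA. After 18 h, cells are fixed and stained with BODIPY 493/503 (lipid) and CellTracker Red CMTPX (cell count), then read by 488 nm laser scanning. Lipid signal is normalised to cell number; dose-response curves are fitted.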

Work on CCC/C=C/C/C=C/C=C/C=N/NN=O [TriacsinC] yielded an EC50 of 90 nM.

Reference: PMC4919474 (EBioMedicine, 2016)
